{"source": "paper PMC2831214", "about": "(Nature chemical biology, 2010)", "key": {"[1]": {"tested_on": "HeLa, MDA-MB231 and Jurkat T cells", "experiment": "Cell proliferation screen by [3H]-thymidine incorporation", "type": "cell-based", "conditions": "2.5 µM, 24 h", "how_it_was_run": "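Each of the three cell lines was exposed to test compound at 2.5 µM for 24 h. [3H]-thymidine was then applied to monitor cellular DNA synthesis as the proliferation read-out.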"}, "[2]": {"tested_on": "protein synthesis in HeLa cells", "experiment": "De novo protein synthesis by [35S]cysteine/methionine metabolic labeling", "type": "cell-based", "conditions": "for Effect on protein synthesis (translation): metabolic labeling 2 h", "how_it_was_run": "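HeLa cells were given varying concentrations of test compound with [35S]cysteine/methionine for 2 h. TCA-precipitated proteins were collected on PVDF membrane and scintillation counted. Cycloheximide served as translation-inhibitor control and actinomycin D as transcription-inhibitor control. Runs were in triplicate, with s.d. shown.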"}, "[3]": {"tested_on": "RNA synthesis in HeLa cells", "experiment": "RNA synthesis", "type": "cell-based", "conditions": "[3H]uridine 2 h", "how_it_was_run": "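HeLa cells exposed to a range of test compound concentrations with [3H]uridine for 2 h. TCA-precipitated material on PVDF membrane quantified by scintillation counting. Actinomycin D and cycloheximide served as controls.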"}, "[4]": {"target": "eEF1A-mediated binding of aminoacyl-tRNA to ribosomes (Oryctolagus cuniculus, UniProt G1SNY0+G1T040)", "experiment": "eEF1A-dependent aminoacyl-tRNA binding", "type": "biochemical, rabbit", "conditions": "200 µM compound", "how_it_was_run": "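89 pmol ribosomes in 20 mM HEPES pH 7.4, 100 mM KCl, 10 mM MgCl2, 1 mM DTT were mixed with 200 ng poly(U), 2.2 µg eEF1A, 150 µM GDPNP and 200 µM compound before 10 pmol [14C]Phe-tRNAPhe was added. After 10 min at 37 °C, samples were diluted, filtered through nitrocellulose, rinsed and scintillation counted (1 pmol = 1100 dpm).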"}, "[5]": {"target": "eEF2-mediated translocation (Oryctolagus cuniculus, UniProt G1SNY0+G1T040)", "experiment": "eEF2-dependent translocation", "type": "biochemical, rabbit", "conditions": "200 µM compound"}, "[6]": {"target": "pre-assembled initiation complexes (Saccharomyces cerevisiae, UniProt P02406+P0CX27)", "sequence (P02406 2-149 limits assumed)": "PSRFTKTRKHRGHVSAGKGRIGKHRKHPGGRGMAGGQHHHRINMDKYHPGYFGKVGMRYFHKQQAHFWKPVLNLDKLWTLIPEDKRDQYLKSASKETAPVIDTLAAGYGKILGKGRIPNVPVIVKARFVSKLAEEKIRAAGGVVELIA", "sequence (P0CX27 2-106 limits assumed)": "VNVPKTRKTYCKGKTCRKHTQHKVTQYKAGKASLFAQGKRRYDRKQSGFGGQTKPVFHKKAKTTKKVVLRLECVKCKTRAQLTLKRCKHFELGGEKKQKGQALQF", "experiment": "Reconstituted translation elongation, tripeptide", "type": "biochemical", "conditions": "200 µM"}, "[7]": {"target": "binding of deacylated tRNA to the E-site of ribosomes (Oryctolagus cuniculus, UniProt G1SNY0+G1T040)", "experiment": "Deacylated tRNA binding to ribosomes", "design": "species or system rabbit", "how_it_was_run": "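Deacylated tRNA was 3′-end labelled with [32P] and diluted to 80,000 cpm/pmol. Inhibitor was at graded concentrations; 4 µM unlabelled deacylated tRNA was the control. Samples were diluted with 1 ml buffer, filtered through nitrocellulose, washed 5× and scintillation counted.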"}, "[8]": {"target": "ribosome on rabbit β-globin mRNA (Oryctolagus cuniculus, UniProt G1SNY0+G1T040)", "experiment": "Toeprinting on rabbit β-globin mRNA in rabbit reticulocyte lysate", "type": "biochemical", "conditions": "CHX 10 mM; LTM at 1/10,000th of the CHX concentration"}, "HEK 293T cells": {"tested_on": "HEK 293T cells", "experiment": "Polysome profiles in cells", "type": "cell-based", "conditions": "30 min"}, "[9]": {"tested_on": "rabbit reticulocyte lysate with rabbit β-globin RNA", "experiment": "Polysome profiles in vitro", "type": "biochemical", "conditions": "cell free system, 15 min"}, "[10]": {"target": "peptide bond formation on ribosomes (Oryctolagus cuniculus, UniProt G1SNY0+G1T040)", "experiment": "Peptidyl transfer", "type": "biochemical, rabbit", "conditions": "LTM even at millimolar concentrations"}, "[11]": {"target": "ribosomes, eEF1A and eEF2 (Oryctolagus cuniculus, UniProt G1SNY0+G1T040)", "experiment": "Polyphenylalanine synthesis on a poly", "type": "biochemical, rabbit", "conditions": "200 µM"}, "[12]": {"tested_on": "cap-dependent and EMCV, HCV, CrPV IRES-mediated translation", "experiment": "IRES dual luciferase reporter assay in rabbit reticulocyte lysate", "type": "biochemical", "conditions": "HCV and CrPV IRES reporters"}, "breast cancer cell lines": {"tested_on": "breast cancer cell lines", "experiment": "Proliferation of breast cancer cell lines by [3H]thymidine incorporation", "type": "cell-based", "conditions": "array of breast cancer cell lines, 24 h"}, "MCF10A": {"tested_on": "MCF10A", "experiment": "Proliferation of non-tumorigenic breast cell line by [3H]thymidine incorporation", "type": "cell-based", "conditions": "24 h"}, "MDA MB 231 tumors": {"tested_on": "MDA MB 231 tumors", "experiment": "Mouse xenograft model", "type": "in vivo, female nude mice", "conditions": "0.6 mg/kg every day for one month, intraperitoneal", "how_it_was_run": "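Two million MDA MB 231 cells were injected subcutaneously into female nude mice. Once tumours were palpable, mice received 0.6 mg/kg test compound or solvent alone daily for one month.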"}, "P388 lymphoma": {"tested_on": "P388 lymphoma", "conditions": "cited from earlier work"}, "Candida": {"tested_on": "Candida", "conditions": "cited from earlier work"}, "translation in vitro": {"tested_on": "translation in vitro", "experiment": "In vitro translation", "type": "biochemical"}, "translation": {"tested_on": "translation", "conditions": "cited from earlier work"}}, "note": "Entries after “also recorded” stand apart in the source; their conditions may differ. Numbered stars: 1 amine (or outer) side, 2 acyl side, 3 side chain; on linkers, the order of the positions; unused ones are H or OH. Bridge positions count the residues as written; N and C are the ends. Square brackets hold non-standard residues; d marks the D form. Peptide text beside a SMILES is read from it. I, II: the chains in the order shown. Actinocin(9to1) = Cc1c2oc3c(C)ccc(C(=O)[*:1])c3nc-2c(C(=O)[*:2])c(N)c1=O; NMeV = CN[C@H](C(=O)O)C(C)C; Sar = CNCC(=O)O", "data": [{"smiles": "CO[C@H]1/C=C/CC/C=C/C(=O)O[C@@H](/C(C)=C/[C@H](C)C(=O)CCCC2CC(=O)NC(=O)C2)[C@@H](C)[C@@H]1O", "note": "[Isomigrastatin, isomigrastatin]", "values": [{"measurement": "Inhibition of cell proliferation ([3H]-thymidine incorporation)", "setting": "[1]", "value": "highly active"}, {"measurement": "Effect on protein synthesis (translation)", "setting": "[2]", "value": "exclusively inhibited protein synthesis"}, {"measurement": "Effect on transcription", "setting": "[3]", "value": "without a significant impact on transcription"}]}, {"smiles": "CO[C@H]1/C=C/CC/C=C/C(=O)O[C@H]([C@H](C)C(=O)CCCC2CC(=O)NC(=O)C2)/C(C)=C\\[C@@H](C)[C@@H]1O", "note": "[Migrastatin, migrastatin]", "values": [{"measurement": "Inhibition of cell proliferation ([3H]-thymidine incorporation)", "setting": "[1]", "value": "neither compound affected cell proliferation"}, {"measurement": "Effect on protein synthesis (translation)", "setting": "[2]", "value": "no inhibitory effect"}]}, {"smiles": "C[C@@H]1C[C@@H]([C@H](O)CC2CC(=O)NC(=O)C2)C(=O)[C@@H](C)C1", "note": "[CHX, cycloheximide, reference compound]", "values": [{"measurement": "Effect on protein synthesis (translation)", "setting": "[2]", "value": "strongly inhibited translation"}, {"measurement": "Effect on transcription", "setting": "[3]", "value": "only affected transcription at very high doses"}, {"measurement": "Effect on eEF1A-mediated binding of aminoacyl-tRNA", "setting": "[4]", "value": "not inhibited"}, {"measurement": "Effect on eEF2-mediated translocation (phenylalanyl puromycin formation)", "setting": "[5]", "value": "inhibited phenylalanyl puromycin formation"}, {"measurement": "Effect on tripeptide formation", "setting": "[6]", "value": "similar, albeit less pronounced effect"}, {"measurement": "Concentration causing a detectable decrease in the amount of bound tRNA", "setting": "[7]", "value": 10, "unit": "mM"}, {"measurement": "Toeprint titration, ribosome arrest", "setting": "[8]", "value": "about half the ribosomal population to stop at the very first codon"}, {"measurement": "Effect on polysome profile in cells", "setting": "HEK 293T cells", "value": "little difference between CHX and solvent control"}, {"measurement": "Effect on polysome profile in vitro", "setting": "[9]", "value": "causing accumulation of 80S ribosomes"}]}, {"smiles": "C/C(=C\\[C@H](C)C(=O)C[C@H](O)CC1CC(=O)NC(=O)C1)[C@@H]1OC(=O)/C=C/CC/C=C/C=C\\[C@@H]1C", "note": "[LTM, lactimidomycin]", "values": [{"measurement": "Inhibition of cell proliferation ([3H]-thymidine incorporation)", "setting": "[1]", "value": "most potent inhibitor of cell proliferation; also recorded: highly active"}, {"measurement": "Potency as inhibitor of translation relative to CHX", "setting": "[2]", "value": "about 10 fold"}, {"measurement": "Effect on protein synthesis (translation)", "setting": "[2]", "value": "exclusively inhibited protein synthesis"}, {"measurement": "Effect on transcription", "setting": "[3]", "value": "without a significant impact on transcription"}, {"measurement": "Effect on eEF1A-mediated binding of aminoacyl-tRNA", "setting": "[4]", "value": "not inhibited"}, {"measurement": "Effect on peptide bond formation (methionyl-puromycin)", "setting": "[10]", "value": "did not affect peptide bond formation"}, {"measurement": "Effect on eEF2-mediated translocation (phenylalanyl puromycin formation)", "setting": "[5]", "value": "inhibited phenylalanyl puromycin formation"}, {"measurement": "Effect on polyphenylalanine synthesis", "setting": "[11]", "value": "inhibited polyphenylalanine synthesis"}, {"measurement": "Effect on tripeptide formation", "setting": "[6]", "value": "greatly slowed down tripeptide formation"}, {"measurement": "Effect on cap-dependent and IRES-mediated translation", "setting": "[12]", "value": "inhibited translation from all three constructs to a similar degree"}, {"measurement": "Toeprint titration, ribosome arrest", "setting": "[8]", "value": "arrested the ribosome on the start codon"}, {"measurement": "Effect on polysome profile in cells", "setting": "HEK 293T cells", "value": "large increase in 80S ribosomes accompanied by depletion of polysomes"}, {"measurement": "Effect on polysome profile in vitro", "setting": "[9]", "value": "causing accumulation of 80S ribosomes"}, {"measurement": "IC50 concentrations, cell growth", "setting": "breast cancer cell lines", "value": "low nanomolar range"}, {"measurement": "Inhibition of growth of non-tumorigenic cells", "setting": "MCF10A", "value": "higher doses were necessary"}, {"measurement": "Effect on tumor growth in vivo", "setting": "MDA MB 231 tumors", "value": "appreciable effect on tumor growth"}, {"measurement": "Survival of mice with P388 lymphoma", "setting": "P388 lymphoma", "value": "extended the survival"}, {"measurement": "Sensitivity of Candida", "setting": "Candida", "value": "resistant"}]}, {"smiles": "CSC[S@+]([O-])C[C@H](CO)NC(=O)/C=C/c1c(C)[nH]c(=O)[nH]c1=O", "note": "[Sparsomycin, reference compound]", "values": [{"measurement": "Effect on peptide bond formation (methionyl-puromycin)", "setting": "[10]", "value": "prevented methyionyl-puromycin synthesis"}]}, {"smiles": "CC(/C=C/C(C)=C/[C@@H]1Cc2nc(cs2)[C@@H](C)C[C@@H](N)CC(=O)O[C@@H](C)C/C(C)=C/C=C\\C(=O)O1)=C\\CN(C)C", "note": "[PatA, Pateamine A, reference compound]", "values": [{"measurement": "Effect on cap-dependent and IRES-mediated translation", "setting": "[12]", "value": "allowed translation off the HCV IRES"}]}, {"smiles": "CCOC(=O)CO[C@@H](CC(=O)[C@@H](C)/C=C(\\C)[C@@H]1OC(=O)/C=C/CC/C=C/C=C\\[C@@H]1C)CC1CC(=O)NC(=O)C1", "note": "[compound 36, Ethylacetyl-Lactimidomycin]", "values": [{"measurement": "Effect of modification on translation inhibitory activity of LTM", "setting": "translation in vitro", "value": "did not significantly decrease the activity"}]}, {"smiles": "C/C(=C\\[C@H](C)C(=O)C[C@H](O)CC1CC(=O)NC(=O)C1)[C@@H]1OC(=O)CCCC/C=C/C=C\\[C@@H]1C", "note": "[compound 7, 2H Lactimidomycin]", "values": [{"measurement": "Inhibition of cell proliferation ([3H]-thymidine incorporation)", "setting": "[1]", "value": "highly active"}]}, {"smiles": "CO[C@H]1/C=C/CC/C=C/C(=O)O[C@@H](/C(C)=C/[C@H](C)C(=O)/C=C/CC2CC(=O)NC(=O)C2)[C@@H](C)[C@@H]1O", "note": "[compound 8, Didehydro Isomigrastatin]", "values": [{"measurement": "Inhibition of cell proliferation ([3H]-thymidine incorporation)", "setting": "[1]", "value": "highly active"}]}, {"smiles": "C=C/C(C)=C/[C@H](C)C(=O)C[C@H](O)CC1CC(=O)NC(=O)C1", "note": "[Streptimidone]", "values": [{"measurement": "Inhibition of translation", "setting": "translation", "value": "inhibits translation"}]}, {"smiles": "Cc1c2oc3c(C)ccc(C(=O)N[C@@H]4C(=O)N[C@H](C(C)C)C(=O)N5CCC[C@H]5C(=O)N(C)CC(=O)N(C)[C@@H](C(C)C)C(=O)O[C@@H]4C)c3nc-2c(C(=O)N[C@@H]2C(=O)N[C@H](C(C)C)C(=O)N3CCC[C@H]3C(=O)N(C)CC(=O)N(C)[C@@H](C(C)C)C(=O)O[C@@H]2C)c(N)c1=O", "note": "[Actinomycin D, reference compound] (I: T[dV]P[Sar][NMeV] / II: T[dV]P[Sar][NMeV]; ester I:1-I:C, II:1-II:C; linker I:N-II:N via Actinocin(9to1))", "values": [{"measurement": "Effect on protein synthesis (translation)", "setting": "[2]", "value": "concomitantly blocked transcription and translation"}, {"measurement": "Effect on transcription", "setting": "[3]", "value": "concomitantly blocked transcription and translation"}]}, {"smiles": "CO[C@@H](/C=C/CC/C=C/C(=O)O)[C@@H](O)[C@H](C)[C@@H](O)/C(C)=C/[C@H](C)C(=O)CCCC1CC(=O)NC(=O)C1", "note": "[Dorrigocin B]", "values": [{"measurement": "Inhibition of cell proliferation ([3H]-thymidine incorporation)", "setting": "[1]", "value": "neither compound affected cell proliferation"}, {"measurement": "Effect on protein synthesis (translation)", "setting": "[2]", "value": "no inhibitory effect; also recorded: abolished any inhibitory activity"}]}]}
